# The RNAGym collection of RNA variant scans (doi:10.1038/nmeth.2970)
# B1: NELF-E aptamer (parent)
# chain: CCCAACGACUGCCGAGCGAGAUUACGCUUGAGCGCCCCACUGAGGAUGCCCACGGGCGAUUGGGGCACGG
# Variants of: B1
# Assay: HiTS-RAP
# Conditions: with NELF-E (Drosophila)
# Method in brief: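 Aptamer DNA templates carrying a T7 promoter and ter site were sequenced on an Illumina GAIIx flowcell, then transcribed in situ by T7 RNA polymerase and halted by GST-Tus (30 minutes, 37°C). Clusters were imaged after 30-minute room-temperature equilibration with NELF-E-mOrange at 0.064 to 1000 nM in HEPES binding buffer, and only the first binding curve was used. Intensities were normalised to sequencing intensity and averaged per sequence. Kd came from weighted Hill fits, keeping fits with variance below 1,000,000.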
row,Variant,Kd [nM]
1,A15G U22G,5.78
2,C17G U28G,6.4
3,C17G U28C,8.7
4,A19G G65U,7.38
5,A19G G65A,6.12
6,G16U A21G,5.22
7,G16U A21U,6.82
8,A15G U29G,5.98
9,C17G U23G,5.45
10,G14U U22G,6.53
11,G14U U22C,5.6
12,G14U G64A,6.6
13,A15U G20U,7.81
14,G16U G56A,13.2
15,U22G C35G,6.38
16,U22G C35U,11.6
17,U22G C35A,7.18
18,G14U G63A,11.9
19,G14U G63U,12.8
20,C17G G62A,28.8
21,G18U U22G,6.85
22,G16U C66U,5.92
23,A15U U22G,6.74
24,U22G G26A,5.64

row,Variant,Kd [nM]
1,U22G G26U,4.84
2,U22G A52G,4.99
3,U22G A52U,17.5
4,U22G A52C,6.52
5,U22G C53A,4.91
6,U22G C53U,4.04
7,G16U A39G,8.49
8,G16U A39U,23.5
9,G16A C17G,6.2
10,U22G C51A,8.46
11,U22G C51U,7.12
12,G20U U23G,6.37
13,A19G G63U,14.8
14,A19G G63A,19.1
15,U22G G32U,4.59
16,U22G G32A,4.39
17,G18A G20U,8.6
18,C17G U41G,4.85
19,U22G A43G,22.8
20,U22G A43U,56.4
21,A21G U29G,5.79
22,C17G C50U,15.9
23,U22C C57U,2.92
24,G14U U23G,6.29

row,Variant,Kd [nM]
1,C17G G18C,6.41
2,C17G G18A,6.63
3,C17G G18U,6.33
4,C17A U23G,5.06
5,C17G G34A,8.48
6,A19G A31G,6.72
7,A19G A31U,5.3
8,C17G C33U,5.64
9,A19G U41G,6.27
10,A19G U41C,92.4
11,A19U A52U,22.1
12,G18U A19G,6.31
13,A19G G34A,6.47
14,G20A U41G,5.24
15,G14U U29A,5.7
16,G14U U29C,7.48
17,G14U U29G,6.2
18,C17U U41G,5.63
19,C17G A67G,5.71
20,C17G U22C,5.02
21,C17G U22G,4.82
22,C17G C36U,9.05
23,C17G,5.02
24,C17U,4.56

row,Variant,Kd [nM]
1,C17A,4.3
2,C17U A31G,5.15
3,G16A G20U,7.98
4,A21G U41G,6.21
5,G16U A31U,6.75
6,G16U A31G,8.32
7,G16U U29C,6.55
8,G16U U29G,6.38
9,C17U U29G,5.35
10,C17G A43G,9.66
11,C17G A39G,8.44
12,G14U G55A,7.48
13,G14U G55U,9.69
14,G16A U22G,6.17
15,C17G G65U,7.17
16,U22C U23G,5
17,G18U A24G,5.98
18,C17G C40G,5.54
19,G20U A59G,19.9
20,U22G C33U,5.57
21,U22G C33G,6.1
22,A19U A21U,6.8
23,A19G A21G,6.58
24,A15U A19G,9.2

row,Variant,Kd [nM]
1,C17G A31G,5.92
2,A21U A67G,5.54
3,A15U C57U,14.3
4,C17G G26A,5.44
5,A15G C17G,5.93
6,A21G U28C,6.03
7,C17G U47G,4.63
8,G16U C37U,21.9
9,G18U U29G,7.47
10,G18A A24G,5.85
11,U22G A39G,8.32
12,U22G A39U,29.7
13,C17G C25G,4.76
14,C17G C25U,5.39
15,A15U G16U,8.03
16,G16U A52G,4.81
17,G16U A52U,19.7
18,G20U G54A,20.1
19,A15G U41G,5.7
20,A19G C57U,4.99
21,G14U U47A,9.21
22,G14U G62A,19.1
23,G20U U22G,6.52
24,A19G C33U,7.36

row,Variant,Kd [nM]
1,C17U G54A,11.6
2,U22A,5.46
3,U22G,4.92
4,U22C,4.53
5,A19U U29G,5.71
6,G16U G54A,16.2
7,C17G G30A,3.42
8,U22G A31G,6.63
9,U22G A31U,5.65
10,C17U G64A,11.1
11,G16U U22G,6.64
12,G20U A39G,10.9
13,C17G G63U,10.3
14,G16A A24G,6.88
15,A19G A24U,7.26
16,A19G A24G,6.18
17,G16U,5.88
18,G16C,4.81
19,G16A,5.27
20,A21G U22G,5.72
21,G16U G55U,8.69
22,G16U G55A,7.53
23,A15G G16A,8.29
24,A15G G16U,5.48

row,Variant,Kd [nM]
1,A21U A24G,5
2,A19G U23G,6.11
3,C17U A43G,20.5
4,C17G U29G,4.86
5,C17G U29C,4.96
6,G20U A31G,8.41
7,A21G G64A,9.49
8,A21G A46G,39.1
9,A19G U22C,4.25
10,A19G U22G,5.7
11,A19G U29A,3.96
12,A19G U29G,5.87
13,A19G U29C,6.11
14,G16U G42A,36.6
15,A15G A24G,6.12
16,A19G C66U,5.18
17,U22A U23G,5.34
18,G20U G65U,7.46
19,G16U G34A,9.22
20,A19G G20U,6.34
21,A19G G20A,6.4
22,G16A U29G,5.1
23,G16U U23G,5.85
24,G16A U23G,6.04

row,Variant,Kd [nM]
1,G18A A19G,5.36
2,G18A A19C,6.3
3,U22G C27G,8.09
4,U22G C27U,4.34
5,A15G,4.77
6,A15U,5.65
7,A15C,4
8,G20A A21G,7.05
9,U22G A67G,5.48
10,U22G A67U,7.3
11,C17G G64A,6.78
12,C17G C38U,7.29
13,U22C U47A,10.5
14,A21G U23G,6.71
15,U22G C37G,7.01
16,U22G C37U,12.7
17,U22G C37A,14.6
18,C17G G20U,6.58
19,C17G G20A,5.92
20,G20U G64A,9.36
21,G16U U61A,33.3
22,G16U U61C,77.5
23,G20A U29G,4.98
24,A19U U41G,4.74

row,Variant,Kd [nM]
1,A19G U47G,7.16
2,U22G A46G,35.8
3,U22G A46U,33
4,U22C U29G,5.29
5,G16U G30A,4.95
6,G16U U28G,6.45
7,G16U A19U,5.21
8,G16U A19G,6.97
9,A19G C35U,7.42
10,G20U A21G,5.12
11,G18A U41G,4.87
12,G16U G65U,7.8
13,A15G A21G,5.12
14,U22G A59G,76.4
15,U22G A59U,97.1
16,A15U U23G,5.84
17,A15U U29G,6.83
18,A15U U29A,5.96
19,G18A U23G,4.95
20,G16U C17G,5.95
21,G16U C17U,6.11
22,A21U U41G,5.38
23,G16U U41C,76.2
24,G16U U41G,6.39

row,Variant,Kd [nM]
1,A19G A67U,5.89
2,A19G A67G,5.94
3,A19G U28C,9.82
4,A19G G54A,15.1
5,G14U U28G,9.45
6,A21C,5.33
7,A21U,5.14
8,A21G,5.04
9,A21U U23G,6.73
10,C17G A19G,5.02
11,C17G A19U,7.26
12,A15G A19G,6.95
13,U22A A24G,7.66
14,G20A,5.25
15,G20U,6.04
16,G20C,5.82
17,G16U C57U,8.22
18,G20U A46G,47.1
19,C17G C57U,5.45
20,G20A A24G,6.46
21,A19G A39G,9.35
22,A19G A39U,31.1
23,G16U G20U,7.39
24,A19G G55U,10.6

row,Variant,Kd [nM]
1,A19G G55A,7.92
2,C17U A19G,7.29
3,A19G C53U,4.21
4,G18U U23G,6.43
5,C17G G55U,7.51
6,C17G G55A,7.03
7,G20U A24G,6.87
8,G16U G64A,7.51
9,G18A G26A,6.84
10,U22G C50G,7.97
11,U22G C50U,12.9
12,U22G C50A,19.3
13,C17U G34A,5.49
14,A15G U23G,5.24
15,A21U C25G,6.57
16,G16U A24G,7.15
17,U22G C57U,6.19
18,C17U U22G,4.67
19,G16U G26U,7.33
20,G16U G26A,4.92
21,A19G G26A,4.12
22,G20U U29G,6.19
23,G20U U28C,9.17
24,G16U G18A,7.17

row,Variant,Kd [nM]
1,U22G C66A,4.13
2,U22G C66U,5.67
3,U22C U41G,5.5
4,A19U U22G,6
5,A19G A43G,8.78
6,A19G A52G,5.06
7,A19G A52U,19.5
8,U22G C40G,6.42
9,U22G C40U,82.8
10,A19U A24G,5.61
11,U22G C25U,6.29
12,U22G C25G,5.5
13,C17U A24G,5.54
14,G16A U41G,6.55
15,G18A U29G,5.68
16,A21G A59U,73
17,G18A U22G,6
18,G20U C57U,7.84
19,G16U G63A,15.2
20,U22G C49U,24.7
21,U22G C38U,8.32
22,A21U U22G,5.31
23,G18C,6.13
24,G18A,4.61

row,Variant,Kd [nM]
1,G18U,5.57
2,G20U U41G,6.33
3,G14U U41A,51.7
4,G14U U41G,6.33
5,G20A U23G,5.94
6,A15U U60C,10.7
7,G16U A67U,10.1
8,G16U A67G,5.58
9,G16U C25G,7.48
10,G20A U22G,5.27
11,A15U G34A,11.8
12,A19G G30A,4.57
13,U22G G30U,6.56
14,U22G G30A,5.32
15,A15U A67G,4.18
16,A19U U23G,6.66
17,A19G A59G,36.8
18,C17G A21G,6.68
19,G14U G65A,6.7
20,G14U G65U,8.73
21,A19G C25U,6.25
22,A19G C25G,5.29
23,U22G A24G,5.62
24,U22G A24U,7.45

row,Variant,Kd [nM]
1,G14U G56U,7.18
2,G14U G56A,9.7
3,A15U A24G,6.86
4,A19G A46G,20.6
5,A21G A24G,6.42
6,A15U U41C,82.7
7,A15U U41G,6.49
8,G14U U61C,86.8
9,G14U U61A,36
10,C17U U23G,4.95
11,U22G C36U,6.89
12,U22G C36G,7.35
13,U22G C36A,10.1
14,A19G U61A,24.3
15,A21U U29G,5.33
16,U22C A24G,6.97
17,A15U C17G,7.12
18,A19G G64A,6.54
19,A19C,4.44
20,A19U,5.02
21,A19G,5.18
22,C17G A24G,5.52
